Experimental data: ChEMBL document CHEMBL3997773, “Synthesis of C-4-Substituted Steviol Derivatives and Their Inhibitory Effects against Hepatitis B Virus” (J Nat Prod, 2016)
Active and inactive are the calls of the source. No cut-off for these calls is given here.

Key:
[1] = tested on: Hepatitis B virus subtype adw2; assay: (§1) Antiviral activity against Hepatitis B virus subtype adw2 infected in human HuH7 cells assessed as inhibition of viral DNA replication by RT-PCR method; type: functional, cell-based
[2] = tested on: Hepatitis B virus subtype adw2; assay: Antiviral activity against Hepatitis B virus subtype adw2 infected in human HepG2.2.15 cells assessed as inhibition of HBeAg secretion by EIA
[3] = tested on: Hepatitis B virus subtype adw2; assay: Antiviral activity against Hepatitis B virus subtype adw2 infected in human HepG2.2.15 cells assessed as inhibition of HBsAg secretion by EIA
[4] = Antiviral activity against Hepatitis B virus in human HepG2.2.15 cells assessed as inhibition of viral DNA replication by RT-PCR method
[5] = Antiviral activity against Hepatitis B virus subtype adw2 infected in human HuH7 cells assessed as inhibition of HBsAg secretion by EIA; type: functional, cell-based; conditions: Huh-7
[6] = Selectivity index, ratio of TC50 for human HepG2.2.15 cells to IC50 for Hepatitis B virus subtype adw2 infected in human HuH7 cells assessed as inhibition of viral DNA replication
[7] = Cytotoxicity against human HepG2.2.15 cells assessed as reduction in cell viability after 3 days by MTS assay; conditions: read-out: TC50
[8] = Selectivity index, ratio of TC50 for human HepG2.2.15 cells to IC50 for Hepatitis B virus subtype adw2 infected in human HuH7 cells assessed as inhibition of HBsAg secretion
[9] = Selectivity index, ratio of TC50 for human HepG2.2.15 cells to IC50 for Hepatitis B virus subtype adw2 infected in human HepG2.2.15 cells assessed as inhibition of HBeAg secretion
[10] = Antiviral activity against Hepatitis B virus subtype adw2 infected in human HepG2.2.15 cells assessed as inhibition of HBeAg secretion by EIA
[11] = Antiviral activity against Hepatitis B virus in human HepG2.2.15 cells assessed as inhibition of HBsAg secretion by EIA
[12] = Antiviral activity against Hepatitis B virus subtype adw2 in human HepG2.2.15 cells assessed as inhibition of viral DNA replication by RT-PCR method
[13] = as §1; type: functional, cell-based; conditions: Huh-7
[14] = tested on: Hepatitis B virus subtype adw2; assay: Antiviral activity against Hepatitis B virus subtype adw2 infected in human HuH7 cells assessed as inhibition of viral DNA replication at 10 uM after 2 days by RT-PCR method; type: functional, cell-based
Summary of the method: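 Huh7 cells transfected with pHBV1.2, a plasmid carrying 1.2-fold of the HBV adw2 genome, for 2 days, then treated for another 2 days. Secreted viral particles were isolated from the culture medium and extracellular HBV DNA quantified by real-time PCR against untreated or vehicle controls; n = 3.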

[15] = Antiviral activity against Hepatitis B virus subtype adw2 infected in human HuH7 cells assessed as reduction in HBcAg level at 5 ug/ml after 2 days by immunoblot method relative to control; type: functional
Summary of the method: (§2)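 Huh7 cells were transfected with pHBV1.2 (1.2-fold HBV adw2 genome) for 2 days, then exposed to 2.5, 5 or 10 μg/mL for another 2 days. Whole-cell protein was extracted with protease inhibitors. SHBs, HBcAg and HBx were detected by immunoblot, with α-tubulin for comparison.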

[16] = Antiviral activity against Hepatitis B virus subtype adw2 infected in human HuH7 cells assessed as reduction in HBx level at 5 ug/ml after 2 days by immunoblot method relative to control; type: functional; summary of the method: as §2

## C=C1C[C@@]23CC[C@H]4[C@@](C)(CCC[C@@]4(C)NC(=O)CCCCC)[C@@H]2CC[C@]1(O)C3
[1]
  inhibition: Active
[2]
  inhibition: Active
[3]
  inhibition: Active

## C=C1C[C@@]23CC[C@H]4[C@@](C)(CCC[C@@]4(C)NC(=O)c4ccc(CC)cc4)[C@@H]2CC[C@]1(O)C3
[1]
  inhibition: Active
[2]
  inhibition: Active
[3]
  inhibition: Active

## C=C1C[C@@]23CC[C@H]4[C@@](C)(CCC[C@@]4(C)NC(=O)c4ccc(F)cc4)[C@@H]2CC[C@]1(O)C3
[1]
  inhibition: Active
[2]
  inhibition: Active
[3]
  inhibition: Active

## C=C1C[C@@]23CC[C@H]4[C@@](C)(CCC[C@@]4(C)NC(=O)c4ccc(Br)cc4)[C@@H]2CC[C@]1(O)C3
[1]
  inhibition: Active
[2]
  inhibition: Active
[3]
  inhibition: Active

## C=C1C[C@@]23CC[C@H]4[C@@](C)(CCC[C@@]4(C)NC(=O)c4ccc(C#N)cc4)[C@@H]2CC[C@]1(O)C3
[4]
  IC50: 9 µM
[5]
  IC50: 8.3 µM
[6]
  selectivity ratio: 13.9
[7]
  CC50 at 72 h: 125 µM
[8]
  selectivity ratio: 15.1
[9]
  selectivity ratio: 9.2
[10]
  IC50: 13.6 µM

## C=C1C[C@@]23CC[C@H]4[C@@](C)(CCC[C@@]4(C)NC(=O)c4cccs4)[C@@H]2CC[C@]1(O)C3
[1]
  inhibition: Active
[2]
  inhibition: Active
[3]
  inhibition: Active

## C=C1C[C@@]23CC[C@H]4[C@@](C)(CCC[C@@]4(C)NC(=O)Nc4ccc(OC)c(OC)c4)[C@@H]2CC[C@]1(O)C3
[11]
  IC50: 11.7 to 14 µM
[10]
  IC50: 7.7 to 13.6 µM
[12]
  IC50: 14.3 µM

## C=C1C[C@@]23CC[C@H]4[C@@](C)(CCC[C@@]4(C)NC(=O)c4ccc(C)cc4)[C@@H]2CC[C@]1(O)C3
[1]
  inhibition: Active
[2]
  inhibition: Active
[3]
  inhibition: Active

## C=C1C[C@@]23CC[C@H]4[C@@](C)(CCC[C@@]4(C)N=C=O)[C@@H]2CC[C@]1(O)C3
[11]
  IC50: 19.1 µM
[13]
  IC50: 30 µM
[6]
  selectivity ratio: 11.2
[7]
  CC50 at 72 h: 337 µM
[8]
  selectivity ratio: 17.6
[9]
  selectivity ratio: 11.8
[10]
  IC50: 28.5 µM

## C=C1C[C@@]23CC[C@H]4[C@@](C)(CCC[C@@]4(C)NC(=O)Nc4ccc(C)cc4)[C@@H]2CC[C@]1(O)C3
[11]
  IC50: 59.6 µM

## C=C1C[C@@]23CC[C@H]4[C@@](C)(CCC[C@@]4(C)NC(=O)Nc4ccccc4)[C@@H]2CC[C@]1(O)C3
[5]
  IC50: 33.5 µM

## C=C1C[C@@]23CC[C@H]4[C@@](C)(CCC[C@@]4(C)NC(=O)c4ccc(Cl)cc4)[C@@H]2CC[C@]1(O)C3
[1]
  inhibition: Active
[2]
  inhibition: Active
[3]
  inhibition: Active

## C=C1C[C@@]23CC[C@H]4[C@@](C)(CCC[C@@]4(C)NC(=O)c4ccccc4)[C@@H]2CC[C@]1(O)C3
[1]
  inhibition: Active
[2]
  inhibition: Active
[3]
  inhibition: Active

## C=C1C[C@@]23CC[C@H]4[C@@](C)(CCC[C@@]4(C)NC(=O)Nc4ccc(Cl)cc4)[C@@H]2CC[C@]1(O)C3
[5]
  IC50: 8 µM
[6]
  selectivity ratio: 6.6
[10]
  IC50: 5 µM
[12]
  IC50: 4.5 µM

## C=C1C[C@@]23CC[C@H]4[C@@](C)(CCC[C@@]4(C)NC(=O)CCCC)[C@@H]2CC[C@]1(O)C3
[1]
  inhibition: Active
[2]
  inhibition: Active
[3]
  inhibition: Active

## C=C1C[C@@]23CC[C@H]4[C@@](C)(CCC[C@@]4(C)NC(=O)CC)[C@@H]2CC[C@]1(O)C3
[2]
  inhibition: Active
[3]
  inhibition: Active

## C=C1C[C@@]23CC[C@H]4[C@@](C)(CCC[C@@]4(C)NC(=O)c4ccc(OC)cc4)[C@@H]2CC[C@]1(O)C3
[1]
  inhibition: Active
[2]
  inhibition: Active
[3]
  inhibition: Active

## C=C1C[C@@]23CC[C@H]4[C@@](C)(CCC[C@@]4(C)NC(=O)Nc4ccc(F)cc4)[C@@H]2CC[C@]1(O)C3
[2]
  inhibition: Active
[3]
  inhibition: Active

## O=c1[nH]cc(F)c(=O)[nH]1 [FLUOROURACIL]
[7]
  CC50 at 72 h: 228 µM

## C=C1C[C@@]23CC[C@H]4[C@@](C)(CCC[C@@]4(C)NC(=O)Nc4cc(OC)c(OC)c(OC)c4)[C@@H]2CC[C@]1(O)C3
[11]
  IC50: 11.7 to 14 µM
[10]
  IC50: 7.7 to 13.6 µM
[12]
  IC50: 6.3 µM

## C=C1C[C@@]23CC[C@H]4[C@@](C)(CCC[C@@]4(C)C(=O)O)[C@@H]2CC[C@]1(O)C3 [STEVIOL]
[13]
  IC50: 19.9 µM
[5]
  IC50: 20.8 µM
[6]
  selectivity ratio: 23.8
[7]
  CC50 at 72 h: 474 µM
[8]
  selectivity ratio: 22.8
[9]
  selectivity ratio: 28.6
[10]
  IC50: 16.6 µM

## COc1ccc(C[C@H]2NC[C@H](O)[C@H]2OC(C)=O)cc1
[14]
  inhibition: inactive

## Nc1ccn([C@@H]2CS[C@H](CO)O2)c(=O)n1 [LAMIVUDINE]
[4]
  IC50: 108 µM
[15]
  fold change (FC): 0.21
[16]
  fold change (FC): 0.17
[6]
  selectivity ratio: 22
[7]
  CC50 at 72 h: 2360 µM

## C=C1C[C@@]23CC[C@H]4[C@@](C)(CCC[C@@]4(C)NC(=O)c4ccc(OCC)cc4)[C@@H]2CC[C@]1(O)C3
[4]
  IC50: 4 µM
[5]
  IC50: 2.7 µM
[6]
  selectivity ratio: 14.1
[7]
  CC50 at 72 h: 56.3 µM
[8]
  selectivity ratio: 20.9
[9]
  selectivity ratio: 16.6
[10]
  IC50: 3.4 µM

## C=C1C[C@@]23CC[C@H]4[C@@](C)(CCC[C@@]4(C)N)[C@@H]2CC[C@]1(O)C3
[11]
  IC50: 30.7 µM
[4]
  IC50: 35.8 µM
[6]
  selectivity ratio: 4.7
[7]
  CC50 at 72 h: 169 µM
[8]
  selectivity ratio: 5.5
[9]
  selectivity ratio: 5.4
[10]
  IC50: 31.2 µM

## C=C1C[C@@]23CC[C@H]4[C@@](C)(CCC[C@@]4(C)NC(=O)CCC)[C@@H]2CC[C@]1(O)C3
[2]
  inhibition: Active
[3]
  inhibition: Active

## C=C1C[C@@]23CC[C@H]4[C@@](C)(CCC[C@@]4(C)NC(=O)Nc4ccc(Br)cc4)[C@@H]2CC[C@]1(O)C3
[2]
  inhibition: Active
[3]
  inhibition: Active

## C=C1C[C@@]23CC[C@H]4[C@@](C)(CCC[C@@]4(C)NC(=O)Nc4ccc(OC)cc4)[C@@H]2CC[C@]1(O)C3
[11]
  IC50: 11.7 to 14 µM
[10]
  IC50: 7.7 to 13.6 µM
[12]
  IC50: 14.7 µM

## C=C1C[C@@]23CC[C@H]4[C@@](C)(CCC[C@@]4(C)NC(C)=O)[C@@H]2CC[C@]1(O)C3
[1]
  inhibition: Active
[2]
  inhibition: Active
[3]
  inhibition: Active

## C=C1C[C@@]23CC[C@H]4[C@@](C)(CCC[C@@]4(C)NC(=O)c4ccc(I)cc4)[C@@H]2CC[C@]1(O)C3
[11]
  IC50: 14.2 µM
[4]
  IC50: 21.9 µM
[6]
  selectivity ratio: 18.8
[7]
  CC50 at 72 h: 413 µM
[8]
  selectivity ratio: 29.1
[9]
  selectivity ratio: 17.3
[10]
  IC50: 23.9 µM
